High-throughput results as filed in PubChem BioAssay.
This is a sample that favours compounds with a hit; in the whole collection about 3% have one here.
UCH37 DUB inh: blocks the human deubiquitinase UCH37 | AID 588478 | Q9Y5K5 | purified proteasome/UCH37, Ub-AMC cleavage fluorescence | 330,000 compounds, 0.33% hits | inhibition, % (test concentration not listed);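 active = mean inhibition over replicate wells above about 20%, limit read from the data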;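 also: 0% = compound-free wells with enzyme and 100% = wells lacking proteasome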
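Material: human UCH37 enzyme supplied as purified proteasome complex / Amount: 0.15 nM proteasome as dispensed / Buffer or medium: pH 7.4 Tris-HCl (50 mM) with ovalbumin, ATP-MgCl2, DTT / Times: preincubation 30 min, reaction 25 min, room temperature / Technique: AMC fluorescence from Ub-AMC cleavage, excitation 355 nm, emission 460 nm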
MEKK2 mut-MEK5: signal of MEK5 binding to mutant human MEKK2 PB1 domain; 290,000 compounds, 0.35% hits; bead flow cytometry, Alexa488-MEK5 binding to MEKK2 mutant; percent response, % at 10 µM; in the data active = percent response above about 24%, passing the limit was not always enough
MEKK2wt PB1 HTS: raises or lowers MEK5 binding to wildtype human MEKK2 PB1 domain; binding response (% of control), % at 10 µM; bead flow cytometry, Alexa488-MEK5 binding to MEKK2 WT; actives lie on both sides; Q9Y2U5; 290,000 compounds, 1.1% hits; in the data active = binding response below about 67% or above about 130%
MEKK3 PB1 HTS: MEKK3-MEK5 PB1 interaction, increase or decrease | bead-based flow cytometry, Alexa488-MEK5 binding to MEKK3; actives lie on both sides; 0 = blocked by unlabeled MEK5, 100 = vehicle | binding response (% of control), % at 10 µM | 290,000 compounds, 1.4% hits;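 active = binding response more than 3 SD above or below the average of its plate-row segment, actives on both sides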;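 also: Alexa488 bead fluorescence after subtracting the streptavidin-only scavenger bead signal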
Apaf-1 inh: human Apaf-1 inhibition. O14727. reconstituted apoptosome caspase-3 activity, DEVD-Rh110 fluorescence. inhibition, % at 20 µM. 330,000 compounds, 0.71% hits. AID 489030; active = inhibition of at least 40% at 20 µM;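 also: plate controls were DMSO wells for no effect and DEVD-CHO caspase inhibitor wells for full effect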
Target sequence (O14727 whole entry, looked up): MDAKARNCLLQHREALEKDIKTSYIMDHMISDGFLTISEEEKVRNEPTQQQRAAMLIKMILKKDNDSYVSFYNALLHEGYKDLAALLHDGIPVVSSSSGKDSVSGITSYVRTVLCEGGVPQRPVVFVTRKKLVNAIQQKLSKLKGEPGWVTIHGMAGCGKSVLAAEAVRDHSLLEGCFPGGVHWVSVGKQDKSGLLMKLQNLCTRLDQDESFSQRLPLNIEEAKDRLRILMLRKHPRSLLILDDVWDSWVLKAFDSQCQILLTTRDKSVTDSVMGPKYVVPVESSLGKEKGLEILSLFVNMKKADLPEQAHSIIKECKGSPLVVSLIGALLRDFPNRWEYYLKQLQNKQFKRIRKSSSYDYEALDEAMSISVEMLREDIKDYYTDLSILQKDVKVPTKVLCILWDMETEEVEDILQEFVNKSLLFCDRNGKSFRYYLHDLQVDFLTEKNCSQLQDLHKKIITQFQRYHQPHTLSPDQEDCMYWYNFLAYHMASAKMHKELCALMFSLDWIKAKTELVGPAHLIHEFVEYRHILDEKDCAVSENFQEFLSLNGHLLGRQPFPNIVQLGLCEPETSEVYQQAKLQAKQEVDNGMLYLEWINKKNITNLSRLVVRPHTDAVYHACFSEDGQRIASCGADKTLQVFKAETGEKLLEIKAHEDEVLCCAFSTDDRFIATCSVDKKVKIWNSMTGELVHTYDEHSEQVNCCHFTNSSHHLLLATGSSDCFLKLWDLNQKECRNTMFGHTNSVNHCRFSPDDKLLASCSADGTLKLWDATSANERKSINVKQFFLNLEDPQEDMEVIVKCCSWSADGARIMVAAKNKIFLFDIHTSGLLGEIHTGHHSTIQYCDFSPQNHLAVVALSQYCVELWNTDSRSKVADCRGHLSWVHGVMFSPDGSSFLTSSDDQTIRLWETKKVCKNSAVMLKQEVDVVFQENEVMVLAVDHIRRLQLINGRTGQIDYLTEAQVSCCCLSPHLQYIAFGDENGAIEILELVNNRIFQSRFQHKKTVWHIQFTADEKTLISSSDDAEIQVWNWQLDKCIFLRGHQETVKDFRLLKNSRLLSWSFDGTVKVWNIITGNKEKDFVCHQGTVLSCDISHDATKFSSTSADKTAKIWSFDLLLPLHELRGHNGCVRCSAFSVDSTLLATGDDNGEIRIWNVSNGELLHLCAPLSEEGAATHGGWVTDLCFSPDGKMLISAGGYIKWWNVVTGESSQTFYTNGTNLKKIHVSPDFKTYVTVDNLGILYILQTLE
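System: reconstituted apoptosome with Apaf-1, cytochrome c, caspase-9, procaspase-3, dATP; Signal: Rh110 fluorescence intensity; Schedule: 30 min compound preincubation, 50 min activation, room temperature; Reagent: cytochrome c trigger plus (Z-DEVD)2-Rh110 caspase-3 substrate.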
UBC13 inh: inhibitors of human UBC13 polyubiquitin chain formation; P61088; TR-FRET; inhibition, % at 20 µM; 330,000 compounds, 0.47% hits; AID 485273; in the data active = inhibition above about 45%, passing the limit was not always enough
UCH37 reconfirm: confirmation of human UCH37 deubiquitinating enzyme inhibitors; 480 compounds, 27% hits; AID 624100; shares compounds with UCH37 DUB inh; Proteasome-bound UCH37, Ub-AMC cleavage fluorescence; inhibition, % at 20 µM;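 active = average inhibition over replicates above about 50%, so the earlier screening hit is confirmed, limit read from the data; inactive = the rest, counted as false positives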;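 also: based on cleavage rate fitted by regression over a 30 min kinetic read; 0% = proteasome plus Ub-AMC and 100% = Ub-AMC without proteasome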
Starred values were filed as active, the others as inactive; . = no result given; [ ] = another dose, or the depositor's remark.

SMILES	UCH37 DUB inh	MEKK2 mut-MEK5	MEKK2wt PB1 HTS	MEKK3 PB1 HTS	Apaf-1 inh	UBC13 inh	UCH37 reconfirm
S=C(NCCc1ccccc1)NN=C1CCCCCC1	-1	-2	94	94	4	32	.
C[n+]1ccc(C=NNc2nc(Cl)c(C#N)c(Cl)c2Cl)cc1	25*	.	.	.	.	.	32
Cc1nn(Cc2ccccc2)c(C)c1NC(=O)CSc1nc(C2CC2)nc2c1cnn2-c1ccccc1	-1	-1	101	103	10	13	.
O=C(NCCc1ccccc1)/C(=C\c1ccc([N+](=O)[O-])cc1)NC(=O)c1ccco1	10	7	103	101	10	-17	.
O=C1C=C(Nc2ccc(F)cc2)c2ccccc2C1=O	57*	.	.	.	87*	-256	18
COc1ccc(CC(=O)N(C)Cc2cccc(F)c2)cc1S(=O)(=O)N1CCOCC1	-2	.	.	.	22	17	.
O=C1OC(c2ccc3ccccc3c2O)(c2ccc3ccccc3c2O)c2ccccc21	26*	.	.	.	.	.	-36
CN1C(=O)/C(=C\C=C2/CCCN2C)N(C)C1=S	39*	0	101	103	9	-355	31
CCN(CC(=O)Nc1ccc2c(c1)OCCO2)C(=O)C1CC(=O)N(c2ccc(OC)cc2OC)C1 (stereo not given)	-2	.	.	.	28	30	.
O=C(COC(=O)c1ccc([N+](=O)[O-])s1)NCc1ccccc1	39*	11	86	98	19	-3	10
CC(C)c1ccc(S(=O)(=O)N=C2C=C(Sc3ncn[nH]3)C(=O)c3ccccc32)cc1	67*	.	.	.	.	.	62*
CN(C)CCN(C(=O)c1ccc(C(=O)c2ccccc2)cc1)c1nc2cc3c(cc2s1)OCCO3	1	4	123	100	10	38	.
O=C1OCCC1Sc1nnc(-c2ccc3c(c2)OCO3)o1 (stereo not given)	3	-2	95	101	-7	-3	.
CCOC(=O)C(=CNc1ccc(C(F)(F)F)cc1)C(=O)OCC	2	5	105	104	2	-12	.
CCOC(=O)/C(=C/C=C1\Sc2ccccc2N1CC)C(C)=O	30*	-3	94	104	8	-316	32
CCOc1ccc(/C=C2/SC(=S)N(C(C(=O)O)c3ccccc3)C2=O)cc1OCC (stereo not given)	51*	0	98	100	.	.	12
O=c1cc(-c2ccc(O)cc2)oc2c(O)c(O)c(O)c(O)c12	69*	5	94	106	39	-33	22
O=C(CSc1nc(=O)n(CCCN2CCOCC2)c2c1CCCC2)Nc1ccc(F)c(F)c1	6	.	.	.	6	1	.
Cc1[nH][nH]c(=O)c1C(c1ccc(-c2ccc(Cl)c(C(=O)O)c2)o1)c1c(C)[nH][nH]c1=O	30*	-1	102	102	.	.	44
COc1ccc(CNC(=O)N2CCc3ccccc3C2)cc1	4	1	103	102	-1	2	.
CCN1CCN(CC(=O)Nc2cc(S(=O)(=O)N3CCCCC3)ccc2Cl)CC1	2	.	.	.	20	-8	.
Cc1ccccc1OCC(=O)ON=C(N)Cc1ccc(Cl)cc1	44*	.	.	.	.	.	15
O=C(COC(=O)c1ccc([N+](=O)[O-])s1)Nc1cccc(S(=O)(=O)NC2=NCCCCC2)c1	62*	-5	98	99	20	-13	4
Cc1sc2nc(-c3ccccn3)[nH]c(=O)c2c1-c1ccccc1	-70	2	100	102	3	-13	.
CN1CCN(C2=CC3=CC(=C(C#N)C#N)CCC3CC2)CC1 (stereo not given)	26*	-3	99	100	.	.	15
SMILES	UCH37 DUB inh	MEKK2 mut-MEK5	MEKK2wt PB1 HTS	MEKK3 PB1 HTS	Apaf-1 inh	UBC13 inh	UCH37 reconfirm
O=C(NCc1cccc(Br)c1)C1CC2Cn3c(nc4ccccc43)C2N1Cc1ccccc1 (stereo not given)	6	4	103	106	20	1	.
COc1cc(C2C(C(=O)c3ccc(C)o3)=C(O)C(=O)N2c2cc(C)on2)ccc1O (stereo not given)	46*	0	98	101	-4	2	14
N=C1/C(=C/c2coc3ccccc3c2=O)C(=O)N=C2SC(c3ccco3)=NN12	-14	-3	93	94	9	3	.
C/C(=C\C(=O)C(F)(F)F)Nc1ccc(C(F)(F)F)cc1	46*	1	98	97	4	7	6
CC(=O)N(N=C1Sc2ccccc2C1=O)c1ccccc1C	83*	.	.	.	.	.	62*
Cc1ccc(C)c(Sc2ccc(S(=O)(=O)Nc3ccc(C(=O)O)cc3)cc2)c1	0	.	.	.	1	-17	.
CCOC(=O)/C(C#N)=C\C=C1C=CN(C)C=C1	.	13	108	106	4	-269	33
Cc1nc2cc(NC(=O)N3CCCC3)ccc2n1C	6	-13	77	90	-13	10	.
O=C(Cn1cc([N+](=O)[O-])ccc1=O)Nc1ccc2c(c1)OCO2	2	.	.	.	-14	-4	.
Cc1cc(C)c[n+](C2=C([O-])c3ccccc3C(=O)/C2=N\S(=O)(=O)c2cccs2)c1	27*	1	101	103	20	-81	11
CCc1ccc(C(=O)NNc2cc(Cl)ccc2Cl)cc1	2	-10	95	92	15	-1	.
Cn1cc(/C=C/c2cc[n+](C)cc2)c2cc(Cl)ccc21	15	1	118	101	.	.	.
CCOc1cc(CNCCN2CCOCC2)ccc1OCc1ccccc1Cl	2	-1	104	96	-21	18	.
Cc1cccc(C)c1N/C=C/c1onc(C)c1[N+](=O)[O-]	3	2	102	102	9	-17	.
CCN1/C(=C/C=C/c2oc3ccc(-c4ccccc4)cc3[n+]2CC)Oc2ccc(-c3ccccc3)cc21	35*	.	.	.	21	-112	76*
COC(=O)c1cccc(-c2ccc(C(c3c(C)[nH][nH]c3=O)c3c(C)[nH][nH]c3=O)o2)c1	40*	-2	90	89	81*	-53	57*
CCOc1ccc(C=NNc2ccc(S(=O)(=O)Nc3ccccc3C(=O)O)cc2[N+](=O)[O-])cc1OC	44*	.	.	.	6	-128	75*
Cc1nnc(-c2ccc(Oc3ccc(Cl)cc3)c([N+](=O)[O-])c2)o1	3	-1	103	103	4	-24	.
O=C(O)c1cccc(NC2=C(Cl)C(=O)c3ccccc3C2=O)c1	46*	-4	90	84	.	.	25
O=C(CNc1ccc(Cl)cc1)NNC(=S)NCc1ccccc1	4	5	93	107	12	0	.
Cc1cccc(C(=O)NC(=S)N2CCN(C(=S)NC(=O)c3cccc(C)c3)CC2)c1	.	-1	100	104	10	0	.
